Measurements published in the EternaBench riboswitch data.

System: MS2 coat protein
Assay: apparent Kd, MS2 coat protein; higher = weaker binding; RNA-MaP array; FMN 200 µM where present
Outline: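 Two titrations, one without ligand and one with constant ligand, were run with SNAP-549-labelled MS2 coat protein from 0.7 or 1.5 nM, doubling to 3 µM. The targets were designs transcribed by stalled E. coli RNA polymerase on Illumina sequencing-chip clusters, in 100 mM Tris-HCl pH 7.5, 80 mM KCl, 4 mM MgCl2, BSA, DTT, yeast tRNA and Tween-20. The apparent Kd is the median of filtered per-cluster binding-curve fits, with green signal normalised to red-channel RNA signal and control-cluster median Fmax.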

[1] = designed as: ON switch for flavin mononucleotide, no ligand
[2] = ligand present: flavin mononucleotide, designed as: ON switch for flavin mononucleotide
[3] = designed as: OFF switch for flavin mononucleotide, no ligand
[4] = ligand present: flavin mononucleotide, designed as: OFF switch for flavin mononucleotide

Sequence	apparent Kd [1]	apparent Kd [2]	apparent Kd [3]	apparent Kd [4]
UUGGACGUCGUAGGAUAUGUAGGAUAUUCCUACAUGAGGAUCACCCAUGUUGACAUGGAAGAAGGACAGAAGGAAGAUGUCCAU	776 nM	13.9 nM	–	–
AUCAGCUCGUCAGGAUAUGCGUCACUGCUUCGGCAGUGUGGUAAGAUCACAUGAGGAUCACCCAUGUAGAAGGGACGAGCUGAU	–	–	9.91 nM	75.2 nM
UUAAUUAAUUAAUUGCAGAUUACAUGAGGAUCACCCAUGUAUAAGGAUAUCGUCAGGAAUACUGACGAGAAGGUAUACAACUGC	–	–	20.3 nM	25.4 nM
CCGAGAUGUGCAGGAUAUCAGGAUACGGUCCGCUGAGAAGGGCACAUGAGGAUCACCCAUGUGUGCGCAUAGGUGAAAGGCUUU	–	–	285 nM	154 nM
ACAUGAGGAUCACCCAUGUAUUACAUGGUUAAGUUUAUUAACAGAAGGCGAAAUUACCACUUGAUCGAGGAUAUGUAUUCUAUU	–	–	49.1 nM	43.4 nM
GUACGUGGACAGAAGGCGACAUGAGGAUCACCCAUGUUGGCUCGGGUACGAGCAAUCCGCGUGAUUGAGGAUAUGUCUGCGGGC	–	–	6.25 nM	9.93 nM
UUGUACCGGUGAGGAUAUUUUUGAUAGAACUUUAUGAUAUACAUGAGGAUCACCCAUGUUACUUUAAAGAAGGCAUCGGAUUAU	–	–	19.4 nM	15.3 nM
GCGUACAUAUCAGGAUAUCAUAUUAUUGUUUUACUCAGUGUAUACAUGAGGAUCACCCAUGUUCUUGAGAAGGGAUAUGUACGC	–	–	8.22 nM	9.91 nM
GACUCGGGUGCAGGAUAUCCGCCGGAUCGCAGUGGAGAAGGGCGCCAAGCGAACAUGAGGAUCACCCAUGUAUCGGAGUUGAAC	56.9 nM	10.4 nM	–	–
UCAUUAUAAAUCCAUCAUAACUACAUGAGGAUCACCCAUGUGCAGGAUAUCGAUGGUUUAACUAUCGAGAAGGGCAAUUACAGA	–	–	31.9 nM	72.1 nM
AAAGCAACAUGAGGAUCACCCAUGUAGGAUAUCGCUAUUGUAAUCAUGAAACAUGAUUACAAUAGCGAGAAGGACAUAUGGCCC	–	–	10.8 nM	31.7 nM
CAGCACGGAAACAAAGUCUUCGGACAUGAGGAUCACCCAUGUAAGGAUAUGCCUACUAAAAGUAGGCAGAAGGUACGCGUGCUG	–	–	18.9 nM	50.9 nM
GGGUACAUCGGAGGAUAUCAUGUAAAUACAUGAGGAUCACCCAUGUCCAUGGAGACAUCGGAGAUUGAGAAGGCCGAUGUACCG	171 nM	203 nM	–	–
GAUCCACAUGAGGAUCACCCAUGUGAGGAUAUGAUACUAUGUACUUCGGUACAUAGUAUCAGAAGGCAUAUUGA	–	–	44 nM	75.7 nM
AAAGUACAUGAGGAUCACCCAUGUUGGAACAAAGCAGGAUAUGUACAAAAGGAAAUAAAUACAGAAGGGCUAAGAA	36.5 nM	21.2 nM	–	–
GUAGCUAUCGGAGGAUAUCCUCAGCGGAAACGCACAUGAGGAUCACCCAUGUAAAUAAAUAAUUAAGAGAAGGCCGAUAGCUAC	706 nM	55 nM	–	–
GUAGCAUGCCAAGGAUAUUCAUAUAGUAGGCAAACAUGAGGAUCACCCAUGUAAUGAUAGCAGUGGGAGAAGGUGGGAUGCUAC	47.5 nM	22.2 nM	–	–
UUGCGGUAGGAGAAGGACAGAGGCGGAAACACAAACAUGAGGAUCACCCAUGUAGGAUAUCCUACCUAACGCGGAUACCUCCAG	–	–	14 nM	39.6 nM
CCGUAAUAUGGAGGAUAUGGAGCCUUAUUGGCUCCAGAAGGUCAUAAAACAUGAGGAUCACCCAUGUCGGCGGUCAAUAGACCG	55.7 nM	20.5 nM	–	–
UUAUUUAUGUAAGGAUAUCGAUGAUAUACACAUCCGACAUGAGGAUCACCCAUGUUUUAUUUUGUCGAGAAGGUACAUUGUCGG	56.2 nM	47 nM	–	–
AUUAUAUAGACAGGAUAUUGAUUAUUAUUUUAACAUGAGGAUCACCCAUGUAGCCUUAUGUAUAACAAGAAGGGUCAUUUAUUA	–	–	151 nM	190 nM
CGUACACAUGAGGAUCACCCAUGUCAGAGGCGGUCAGGAUAUGGGCGGCAUCCGCUAUAGCCAGAAGGGACUGAUG	173 nM	73.6 nM	–	–
GGGAGGUCAGGAUAUGCAUGGCGGGACUUGCGUCGUGGCGUGCAGAAGGGACAUGAGGAUCACCCAUGUGGAGA	–	–	127 nM	252 nM
GACGAGUGAGGAUAUGGUGAGUAGUGCCUGAGCGCUGCUCACCAGAAGGCACAUGAGGAUCACCCAUGUAUGUC	–	–	13.5 nM	17.6 nM

Sequence	apparent Kd [1]	apparent Kd [2]	apparent Kd [3]	apparent Kd [4]
UCGCCACAUGAGGAUCACCCAUGUCAGGAUAUCUAGAUGCGUCUUGAGCUCAAGCGCUGGAGAAGGGAUUGGGU	–	–	235 nM	67.5 nM
AGCGUGUUAGGAUAUACACGACGCUGGGUAGCUAGCGGAGGGUAGAAGGGACAUGAGGAUCACCCAUGUUCGGG	–	–	74.1 nM	105 nM
AAUAUAGAGCUGGACUCAAAAUAAACAUGAGGAUCACCCAUGUAGGAUAUCAGCACGAUAAGUGCUGAGAAGGACAUCCAGCUC	–	–	15.4 nM	14.2 nM
AGUUUUGUACAUGAGGAUCACCCAUGUUAAUAUGUGGUAGUCAGAAGGCAUUGUUAGUGUUUAUAUGAGGAUAUGAUUAUUCAG	41.1 nM	16.4 nM	–	–
GUUACAUGAGGAUCACCCAUGUAUGUGUGGGAGUAAGUGUCUUAGGAUAUCUAUUAUUGAAAUUAAGAGAAGGAAGAUUGUUGU	113 nM	104 nM	–	–
GAUUCGGGAGGAUAUACAUGAGGAUCACCCAUGUAUAUAUAAUAUAUUAAAUUAUCAUGUAGAAGGUUUGGGUC	–	–	24.2 nM	23.4 nM
UACUACGCAGGAUAUACAUGAGGAUCACCCAUGUGUCUGCGAUAGGCACGUGAAAUCCGUAGAAGGGUGUAGAU	–	–	42 nM	109 nM
GUCUUUUUACAGAAGGUGUUUUACAUGAGGAUCACCCAUGUUUAUAUGUUUAAAUUUGAUAUUUACAAGGAUAUGUACUAAUCU	25.3 nM	17.4 nM	–	–
AAGGAGUUAGGAUAUGCUGCUCGUCACUUGCGUGAUGAGUAGCAGAAGGAACAUGAGGAUCACCCAUGUAAAGA	–	–	30.2 nM	24.2 nM
GGUGCGUGUGUGAGGAUAUGCUGGUCCUUGGAUCAGCAGAAGGCACAUGAGGAUCACCCAUGUGGUGUCGUACC	–	–	490 nM	24.8 nM
UCGUGAAGGACAGGAUAUGGACAUGAGGAUCACCCAUGUACAUGGGAAUAUAUACUGAAUUUGUACUAGAAGGGUUACAUAAAU	–	–	26.1 nM	20.1 nM
UUGGGACUAUCAGGAUAUGGUGUAGCCUAGUAAAGGACAUGAGGAUCACCCAUGUACCAUUGGUACCAGAAGGGAUGAUCCUAC	173 nM	46 nM	–	–
GGACGUCACAUGAACAUGAGGAUCACCCAUGUAAAUUCUCAUGAGGAUAUGGUUCCUAAUUGGAACCAGAAGGCAUGGACGUCC	1450 nM	408 nM	–	–
GUCCUUUCUGAGGAUAUUAUCUGGUUCGAUUGAUAAGAAGGCAGUACAUGAGGAUCACCCAUGUGGUUCGUUUG	–	–	115 nM	268 nM
AGCCUACAUGAGGAUCACCCAUGUCAGGAUAUCUCGCGGCGCGUCAAGUUCACGCCGCAGAGAAGGGACUCGGG	–	–	47.9 nM	47.3 nM
GGUCUGCGAGGAUAUACAUGAGGAUCACCCAUGUGCGAGAUACUAGUGAGGUCGAUUGGUAGAAGGCGCGGACA	–	–	105 nM	66.6 nM
AUUAGCUGAGGAUAUGCAGCUUUGUUCGUCGAGUGAAAAGAACAUGAGGAUCACCCAUGUAGAAGGCAGUUGAC	–	–	17.4 nM	18.1 nM
CCCGCGAUGUCAGGAUAUAGUCGGAGGUGCAGACUAGAAGGGACAUGAGGAUCACCCAUGUGCGUGAAAAUUUAAAACCUAAAU	–	–	39.3 nM	119 nM
AGUACUACAGGAUAUACAUGAAUGAUAAUCAUUACCCUUAUACAUGAGGAUCACCCAUGUAGAAGGGUAGUACA	–	–	16.4 nM	20 nM
AGCGAACAUGAGGAUCACCCAUGUGAAAAACAUAGAGGAUAUGUCGCAUGAGUGUAAAAGACAGAAGGCUAUCGCA	225 nM	54.8 nM	–	–
AGUAGAUCAGGAUAUACGUAAAUGGUAAUUAUGUAACUUUUACAUGAGGAUCACCCAUGUAGAAGGGAUCUACA	–	–	17.5 nM	18.1 nM
GUCAGCUCGUGAGGAUAUACAUGUGCUGGAAACAGCACUAUUAAGUUCACAUGAGGAUCACCCAUGUAGAAGGCACGAGCUGAU	–	–	15.7 nM	20.3 nM
GGAUUACAUGAGGAUCACCCAUGUGAGGAUAUCGAUGUCCUCAAUAAAGUGCGGGACUCGAGAAGGCACUUGGA	–	–	63 nM	83 nM
GGUGCCAUGUAGAAGGCAGAUCUGAUUCAGAUCUGAGGAUAUACAUGAGGAUCACCCAUGUAAAGGCACCUCACGAGAGUGCAA	–	–	10.5 nM	34.6 nM
